The source of these data is ChEMBL document CHEMBL4602608, “Isoquinoline Kelch-like ECH-Associated Protein 1-Nuclear Factor (Erythroid-Derived 2)-like 2 (KEAP1-NRF2) Inhibitors with High Metabolic Stability” (J Med Chem, 2020).

The nature of data set [1]: Partition coefficient, logD between n-octanol and pH 7.4 buffer by HPLC analysis. In kind it is physicochemical. The settings on record: n-octanol/pH 7.4 buffer.
The next data set addresses Keap1/Nrf2 (Homo sapiens, UniProt Q14145). Nature of the data set: Inhibition of Keap1-Nrf2 Interaction (unknown origin) by fluorescence anisotropy. In kind it is protein assay.
Data set [2] in a line: Half life in human liver microsomes in presence of NADPH by LC-MS/MS analysis. The class given is ADME, Microsome.
The target in data set [3] is T1, Keap1/Nrf2 (Homo sapiens) (UniProt Q16236+Q14145). The experiment in a line: Inhibition of Keap1-Nrf2 Interaction in human HaCaT cells assessed as increase in NQO1 protein level at 0.25 uM incubated for 16 hrs by Western blot analysis relative to control. In kind it is cell-based. The essentials:
(§1)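 HaCaT keratinocytes were grown in DMEM with 10% FBS and 1% antibiotics, then treated at 70–80% confluence in complete medium, with DMSO as vehicle. RIPA lysates (~40 μg protein) were run on 10% SDS-PAGE and immunoblotted for NRF2 and NQO1, with β-actin as loading control and chemiluminescent detection. Values are mean fold change versus DMSO from two biological replicates.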

The target in data set [4] is T1, Keap1/Nrf2 (Homo sapiens). Nature of the data set: Inhibition of Keap1-Nrf2 Interaction in human HaCaT cells assessed as increase in Nrf2 protein level at 0.25 uM incubated for 16 hrs by Western blot analysis relative to control. The class given is cell-based. The essentials:
as §1

Chain of Keap1/Nrf2 (Q16236 whole entry): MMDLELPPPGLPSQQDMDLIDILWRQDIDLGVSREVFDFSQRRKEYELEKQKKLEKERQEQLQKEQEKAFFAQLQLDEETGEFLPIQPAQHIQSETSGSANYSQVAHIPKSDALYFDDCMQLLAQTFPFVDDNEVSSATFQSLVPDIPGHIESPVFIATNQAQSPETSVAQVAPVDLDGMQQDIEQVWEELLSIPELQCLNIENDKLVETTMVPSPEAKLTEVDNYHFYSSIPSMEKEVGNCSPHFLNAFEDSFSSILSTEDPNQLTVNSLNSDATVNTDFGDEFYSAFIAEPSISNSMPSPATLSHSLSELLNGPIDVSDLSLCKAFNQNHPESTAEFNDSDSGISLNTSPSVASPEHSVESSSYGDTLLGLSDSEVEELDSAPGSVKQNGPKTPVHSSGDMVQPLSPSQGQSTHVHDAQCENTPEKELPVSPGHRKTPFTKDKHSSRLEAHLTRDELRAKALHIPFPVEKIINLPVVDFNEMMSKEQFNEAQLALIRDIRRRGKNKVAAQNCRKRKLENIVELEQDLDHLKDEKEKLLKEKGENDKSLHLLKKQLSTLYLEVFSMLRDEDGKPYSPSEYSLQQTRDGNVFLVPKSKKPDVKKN
Chain of Keap1/Nrf2 (Q14145 whole entry): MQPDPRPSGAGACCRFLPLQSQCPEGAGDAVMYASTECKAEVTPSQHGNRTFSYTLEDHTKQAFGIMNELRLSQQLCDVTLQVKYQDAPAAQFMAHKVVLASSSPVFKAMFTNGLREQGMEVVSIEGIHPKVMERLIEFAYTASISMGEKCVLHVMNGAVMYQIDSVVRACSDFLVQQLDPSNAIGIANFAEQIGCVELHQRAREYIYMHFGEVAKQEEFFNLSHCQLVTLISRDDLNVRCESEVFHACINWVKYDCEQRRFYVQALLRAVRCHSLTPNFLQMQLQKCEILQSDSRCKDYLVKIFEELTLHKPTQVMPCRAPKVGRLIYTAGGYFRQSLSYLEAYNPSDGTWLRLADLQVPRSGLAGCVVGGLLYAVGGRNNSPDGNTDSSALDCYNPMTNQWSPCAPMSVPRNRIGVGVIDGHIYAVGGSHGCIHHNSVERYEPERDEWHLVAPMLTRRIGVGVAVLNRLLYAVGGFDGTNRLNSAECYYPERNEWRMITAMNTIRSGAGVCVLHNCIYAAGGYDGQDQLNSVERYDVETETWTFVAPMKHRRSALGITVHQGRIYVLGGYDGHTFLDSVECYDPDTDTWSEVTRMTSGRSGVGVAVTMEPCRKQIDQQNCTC
T1 sequence (Q14145 whole entry, looked up): as the sequence (Q14145 whole entry) above
T1 sequence (Q16236 whole entry, looked up): as the sequence (Q16236 whole entry) above

Regarding `COc1ccc(S(=O)(=O)N(CC(=O)O)c2cnc(N(CC(=O)O)S(=O)(=O)c3ccc(F)cc3)c3ccccc23)cc1`, the logD in data set [1] is -1.9. The same compound registered a concentration for half-maximal inhibition (IC50) against Keap1/Nrf2 of 280 nM.
In data set [1], `COc1ccc(S(=O)(=O)Nc2cnc(N(C(C)C(=O)O)S(=O)(=O)c3ccc(OC)cc3)c3ccccc23)cc1` (stereo not given) yielded a logD of -1.1. This compound also had an IC50 against Keap1/Nrf2 of 2300 nM.
As to `COc1ccc(S(=O)(=O)N(CC(F)(F)F)c2cnc(N(CC(=O)O)S(=O)(=O)c3ccc(OC)cc3)c3ccccc23)cc1`, the t1/2 in data set [2] came out at 2.27 h. The logD in data set [1] was 0.5.
`COc1ccc(S(=O)(=O)N(CC(F)F)c2cnc(N(CC(=O)O)S(=O)(=O)c3ccc(OC)cc3)c3ccccc23)cc1`: in data set [2], the t1/2 worked out at 1.62 h. In addition, the logD in data set [1] worked out at 0.2. In addition, inhibition on Keap1/Nrf2 was half-maximal at 55 nM (IC50).
As for `O=C(O)CN(c1ncc(N(CC(F)(F)F)S(=O)(=O)c2ccc(F)cc2)c2ccccc12)S(=O)(=O)c1ccc(F)cc1`, the t1/2 in data set [2] is over 3 h. Besides, the logD in data set [1] is 0.6. At Keap1/Nrf2, this compound gave an IC50 of 420 nM.
With `COc1ccc(S(=O)(=O)N(CC(F)(F)F)c2cnc(N(CC(=O)O)S(=O)(=O)c3ccc(F)cc3)c3ccccc23)cc1`, the t1/2 in data set [2] is over 3 h. This compound also gave a logD in data set [1] of 0.6. This compound also returned an IC50 on Keap1/Nrf2 of 130 nM.
`COc1ccc(S(=O)(=O)N(C)c2cnc(N(CC(=O)O)S(=O)(=O)c3ccc(OC)cc3)c3ccccc23)cc1`: the t1/2 in data set [2] turned out to be 0.1 h. Further, the logD in data set [1] is 0. Also, the IC50 at Keap1/Nrf2 stood at 1000 nM.
For the compound `COc1ccc(S(=O)(=O)N(CCF)c2cnc(N(CC(=O)O)S(=O)(=O)c3ccc(OC)cc3)c3ccccc23)cc1`, the t1/2 in data set [2] worked out at 0.967 h. The logD in data set [1] was -0.1. For the same compound, inhibition against Keap1/Nrf2 was half-maximal at 210 nM (IC50).
In the case of `COc1ccc(S(=O)(=O)N(CC(=O)O)c2ncc(N(CC(F)(F)F)S(=O)(=O)c3ccc(F)cc3)c3ccccc23)cc1`, the t1/2 in data set [2] was over 3 h. Also, the logD in data set [1] was determined as 0.5. This compound had an IC50 on Keap1/Nrf2 of 120 nM.
For the compound `COc1ccc(S(=O)(=O)Nc2ncc(N(CC(=O)O)S(=O)(=O)c3ccc(OC)cc3)c3ccccc23)cc1`, the logD in data set [1] is -0.5. Inhibition on Keap1/Nrf2 was half-maximal at 1100 nM (IC50).
Consider `O=C(O)CN(c1cnc(N(CC(=O)O)S(=O)(=O)c2ccc(O)cc2)c2ccccc12)S(=O)(=O)c1ccc(O)cc1`, for which the t1/2 in data set [2] is 0.05 h. Moreover, the IC50 against Keap1/Nrf2 was 350 nM.
On to `COc1ccc(S(=O)(=O)Nc2cnc(N(CC(=O)O)S(=O)(=O)c3ccc(OC)cc3)c3ccccc23)cc1`, for which the t1/2 in data set [2] was 0.617 h. The compound also yielded an IC50 at Keap1/Nrf2 of 230 nM.
Take `COC(=O)[C@]12CCC(C)(C)C[C@H]1[C@H]1C(=O)C=C3[C@@]4(C)C=C(C#N)C(=O)C(C)(C)[C@@H]4CC[C@@]3(C)[C@]1(C)CC2`: the results for the fold change (FC) in data set [3] and in data set [4] were 1.43 and 3.34, respectively.
The compound `O=C(O)CN(c1cnc(N(CC(=O)O)S(=O)(=O)c2ccc(F)cc2)c2ccccc12)S(=O)(=O)c1ccc(F)cc1` displayed an IC50 against Keap1/Nrf2 of 430 nM.
For the compound `COc1ccc(S(=O)(=O)N(CC(=O)O)c2ncc(N(CC(=O)O)S(=O)(=O)c3ccc(F)cc3)c3ccccc23)cc1`, in data set [1], the logD was -1.8. Moreover, at Keap1/Nrf2, the IC50 worked out at 240 nM.
